The results in this text go back to ChEMBL document CHEMBL1130789, “Peptidyl human heart chymase inhibitors. 1. Synthesis and inhibitory activity of difluoromethylene ketone derivatives bearing P' binding subsites” (Bioorg Med Chem Lett, 1998).

One assay deals with T1, Chymase (Homo sapiens, UniProt P23946).
T1 sequence (P23946 whole entry): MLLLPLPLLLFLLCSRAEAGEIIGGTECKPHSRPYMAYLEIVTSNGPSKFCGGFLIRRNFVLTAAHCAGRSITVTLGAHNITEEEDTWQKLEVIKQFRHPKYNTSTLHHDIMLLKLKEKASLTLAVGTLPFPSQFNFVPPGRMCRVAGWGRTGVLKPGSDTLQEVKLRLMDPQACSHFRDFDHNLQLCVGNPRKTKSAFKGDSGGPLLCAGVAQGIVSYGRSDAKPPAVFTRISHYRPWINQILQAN
The assay can be described thus: Compound was evaluated for inhibitory activity against human heart chymase (HHC). The essentials: (§1)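 Synthetic chromogenic substrate at 2.5 mM final in 20 mM Tris-HCl pH 7.5 with 2 M KCl. Five inhibitor concentrations were tested, with 10% DMSO in water as the control. The enzyme was added last. A405 minus A650 was read after 2 h at 37 °C. Residual activity was fitted by Easson–Stedman, and Ki = Ki'×Km/(Km+[S]). Mean ± SEM, n = 3 (some n = 2).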

A further assay has as its target Chymotrypsinogen A (Bos taurus, UniProt P00766). The assay can be described thus: Compound was evaluated for inhibitory activity against Chymotrypsinogen. The essentials: as §1
The species entered for another assay is Bos taurus. The assay can be described thus: Selectivity ratio of Bovine chymotrypsin (BCT - Ki) to human heart chymase (HHC - Ki).

Molecules are shown by their SMILES. Non-standard residues stand in square brackets, D forms with d. Residues, ends and D or L forms follow the SMILES beside them. ξ: configuration not given here. *: point of attachment. ξF = NC(Cc1ccccc1)C(=O)O; Boc = CC(C)(C)OC(=O)*; CF3 = FC(F)(F)*

Turning to `CNC(=O)C(F)(F)C(=O)C(Cc1ccccc1)NC(=O)[C@@H]1CCCN1C(=O)[C@@H](NC(=O)OC(C)(C)C)C(C)C` (stereo not given in full), the Ki at Chymase came out at 28.7 nM; on Chymotrypsinogen A it was 1070 nM. Further, the Ratio in the assay filed under Bos taurus was found to be 37.
For the compound `CC(C)[C@H](NC(=O)OC(C)(C)C)C(=O)N1CCC[C@H]1C(=O)NC(Cc1ccccc1)C(=O)C(F)(F)C(=O)NCCc1ccccc1` (stereo not given in full), the Ki is 18.3 nM at Chymase and 2040 nM at Chymotrypsinogen A. The Ratio in the assay filed under Bos taurus came out at 111.
As to `CC(C)[C@H](NC(=O)OC(C)(C)C)C(=O)N1CCC[C@H]1C(=O)NC(Cc1ccccc1)C(=O)C(F)(F)C(=O)Nc1ccccc1C(=O)O` (stereo not given in full), the inhibition constant (Ki) is 3620 nM at Chymase and greater than 100000 nM on Chymotrypsinogen A. Further, the Ratio in the assay listed under Bos taurus was greater than 28.
On to `CC(C)[C@H](NC(=O)OC(C)(C)C)C(=O)N1CCC[C@H]1C(=O)NC(Cc1ccccc1)C(=O)C(F)(F)C(=O)NCC(=O)OCc1ccccc1` (stereo not given in full), for which the Ki on Chymase came to 12.5 nM; on Chymotrypsinogen A it was 316 nM. The Ratio in the assay filed under Bos taurus came out at 25.
As for `CC(C)[C@H](NS(C)(=O)=O)C(=O)N1CCC[C@H]1C(=O)NC(Cc1ccccc1)C(=O)C(F)(F)C(=O)Nc1cccc(C(=O)O)c1` (stereo not given in full), the Ki stood at 16.5 nM at Chymase and 207 nM on Chymotrypsinogen A. Also, in the assay filed under Bos taurus, the Ratio came to 13.
As for `CC(C)[C@H](NC(=O)OC(C)(C)C)C(=O)N1CCC[C@H]1C(=O)NC(Cc1ccccc1)C(=O)C(F)(F)C(=O)N[C@@H](Cc1ccccc1)C(=O)O` (stereo not given in full), the Ki stood at 513 nM at Chymase and 77400 nM on Chymotrypsinogen A. Also, the Ratio in the assay listed under Bos taurus came to 151.
Consider `CC(=O)N[C@H](C(=O)N1CCC[C@H]1C(=O)NC(Cc1ccccc1)C(=O)C(F)(F)C(=O)Nc1cccc(C(=O)O)c1)C(C)C` (stereo not given in full), for which the Ki on Chymase came out at 7.1 nM; on Chymotrypsinogen A, 11 nM. The Ratio in the assay filed under Bos taurus was 2.
The corresponding values for `CC(C)[C@H](NC(=O)OC(C)(C)C)C(=O)N1CCC[C@H]1C(=O)NC(Cc1ccccc1)C(=O)C(F)(F)C(=O)NCCC(=O)O` (stereo not given in full) are 36.4 nM, 2300 nM and 63.
Regarding `CC(C)[C@H](NC(=O)OC(C)(C)C)C(=O)N1CCC[C@H]1C(=O)NC(Cc1ccccc1)C(=O)C(F)(F)C(=O)Nc1cccc(C(=O)O)c1` (stereo not given in full), the Ki was 5.6 nM at Chymase and 364 nM on Chymotrypsinogen A.
Turning to `CC(C)[C@H](NC(=O)CCc1ccccc1)C(=O)N1CCC[C@H]1C(=O)NC(Cc1ccccc1)C(=O)C(F)(F)C(=O)Nc1cccc(C(=O)O)c1` (stereo not given in full), the results for the Ki at Chymase and at Chymotrypsinogen A were 1.3 nM and 19 nM, respectively. For the same compound, the Ratio in the assay filed under Bos taurus is 15.
Take `CC(C)[C@H](NC(=O)OC(C)(C)C)C(=O)N1CCC[C@H]1C(=O)NC(Cc1ccccc1)C(=O)C(F)(F)C(=O)N1CCCC1C(=O)O` (stereo not given in full): the values for the inhibition constant (Ki) at Chymase and at Chymotrypsinogen A were 493 nM and greater than 100000 nM, respectively. Also, the Ratio in the assay filed under Bos taurus was greater than 203.
Consider `CC(C)[C@H](NC(=O)OC(C)(C)C)C(=O)N1CCC[C@H]1C(=O)NC(Cc1ccccc1)C(=O)C(F)(F)C(=O)NCc1ccccc1` (mixture of isomers; form 1) [listing 1 of 2 here], for which the Ratio in the assay listed under Bos taurus was determined as 23.
As to `CC(C)[C@H](NC(=O)OC(C)(C)C)C(=O)N1CCC[C@H]1C(=O)NC(Cc1ccccc1)C(=O)C(F)(F)C(=O)NC(Cc1ccccc1)C(=O)O` (stereo not given in full), the Ki on Chymase came out at 30.1 nM; on Chymotrypsinogen A it was 1700 nM. Besides, the Ratio in the assay filed under Bos taurus was 57.
For `CC(C)[C@H](NC(=O)OC(C)(C)C)C(=O)N1CCC[C@H]1C(=O)NC(Cc1ccccc1)C(=O)C(F)(F)C(=O)NC(CC(=O)O)C(=O)O` (stereo not given in full) the same measures were 1550 nM, greater than 100000 nM and greater than 65.
For `CC(C)[C@H](NC(=O)OC(C)(C)C)C(=O)N1CCC[C@H]1C(=O)NC(Cc1ccccc1)C(=O)C(F)(F)C(=O)NC(CCC(=O)O)C(=O)O` (stereo not given in full) the same measures were 1010 nM, greater than 100000 nM and greater than 99.
Regarding `CC(C)[C@H](NC(=O)OC(C)(C)C)C(=O)N1CCC[C@H]1C(=O)NC(Cc1ccccc1)C(=O)C(F)(F)C(=O)NC(C(=O)O)c1ccccc1` (stereo not given in full), the Ki on Chymase was 1040 nM; on Chymotrypsinogen A it was greater than 100000 nM. In addition, the Ratio in the assay filed under Bos taurus was greater than 96.
As to `CC(C)[C@H](NS(=O)(=O)c1ccccc1)C(=O)N1CCC[C@H]1C(=O)NC(Cc1ccccc1)C(=O)C(F)(F)C(=O)Nc1cccc(C(=O)O)c1` (stereo not given in full), the Ki at Chymase amounted to 6.3 nM; on Chymotrypsinogen A it was 554 nM. Further, the Ratio in the assay listed under Bos taurus is 88.
For the compound `CC(C)[C@H](NC(=O)OC(C)(C)C)C(=O)N1CCC[C@H]1C(=O)NC(Cc1ccccc1)C(=O)C(F)(F)C(=O)NCc1ccccc1` (mixture of isomers; form 2) [listing 1 of 2 here], the results for the Ki at Chymase and on Chymotrypsinogen A were 92.4 nM and 11900 nM, respectively.
With `COC(=O)CNC(=O)C(F)(F)C(=O)C(Cc1ccccc1)NC(=O)[C@@H]1CCCN1C(=O)[C@@H](NC(=O)OC(C)(C)C)C(C)C` (stereo not given in full), the Ki on Chymase amounted to 6.5 nM; on Chymotrypsinogen A, 2510 nM. In addition, in the assay listed under Bos taurus, the Ratio worked out at 387.
For `CC(C)[C@H](NC(=O)OC(C)(C)C)C(=O)N1CCC[C@H]1C(=O)NC(Cc1ccccc1)C(=O)C(F)(F)C(=O)NCc1ccccc1` (mixture of isomers; form 1) [listing 2 of 2 here], the figures for the Ki on Chymase and on Chymotrypsinogen A were 7.4 nM and 172 nM, respectively.
Turning to `CC(C)[C@H](NC(=O)OC(C)(C)C)C(=O)N1CCC[C@H]1C(=O)NC(Cc1ccccc1)C(=O)C(F)(F)C(=O)NCCCC(=O)O` (stereo not given in full), the Ki at Chymase was 24 nM; on Chymotrypsinogen A it was 4430 nM. The Ratio in the assay listed under Bos taurus turned out to be 185.
In the case of `CC(C)[C@H](NC(=O)OC(C)(C)C)C(=O)N1CCC[C@H]1C(=O)NC(Cc1ccccc1)C(=O)C(F)(F)C(=O)Nc1ccc(C(=O)O)cc1` (stereo not given in full), the inhibition constant (Ki) on Chymase was 6.8 nM; on Chymotrypsinogen A, 200 nM. For the same compound, in the assay listed under Bos taurus, the Ratio was 29.
On to `CC(C)[C@H](NC(=O)OC(C)(C)C)C(=O)N1CCC[C@H]1C(=O)NC(Cc1ccccc1)C(=O)C(F)(F)C(=O)NCc1ccccc1` (mixture of isomers; form 2) [listing 2 of 2 here], for which the Ratio in the assay listed under Bos taurus came to 129.
`CC(C)[C@H](NC(=O)c1ccccc1)C(=O)N1CCC[C@H]1C(=O)NC(Cc1ccccc1)C(=O)C(F)(F)C(=O)Nc1cccc(C(=O)O)c1` (stereo not given in full): the inhibitory constant (Ki) on Chymase came out at 3.1 nM; on Chymotrypsinogen A, 275 nM. Besides, the Ratio in the assay listed under Bos taurus worked out at 88.
`CC(C)[C@H](NC(=O)OC(C)(C)C)C(=O)N1CCC[C@H]1C(=O)NC(Cc1ccccc1)C(=O)C(F)(F)C(=O)NCC(=O)O` (stereo not given in full): the values for the Ki on Chymase and on Chymotrypsinogen A were 13.1 nM and 2620 nM, respectively. Also, the Ratio in the assay listed under Bos taurus turned out to be 200.
For the compound `CC(C)[C@H](NC(=O)OC(C)(C)C)C(=O)N1CCC[C@H]1C(=O)NC(Cc1ccccc1)C(=O)C(F)(F)C(=O)Nc1ccccc1` (stereo not given in full), the Ki was determined as 16.3 nM on Chymase and 70 nM on Chymotrypsinogen A. For the same compound, the Ratio in the assay filed under Bos taurus came out at 4.
The corresponding values for `CC(C)[C@H](NC(=O)OC(C)(C)C)C(=O)N1CCC[C@H]1C(=O)NC(Cc1ccccc1)C(=O)C(F)(F)C(=O)N(C)Cc1ccccc1` (stereo not given in full) are 70.1 nM, 7550 nM and 108.
As for `CC(NC(=O)C(F)(F)C(=O)C(Cc1ccccc1)NC(=O)[C@@H]1CCCN1C(=O)[C@@H](NC(=O)OC(C)(C)C)C(C)C)C(=O)O` (stereo not given in full), the figures for the Ki at Chymase and on Chymotrypsinogen A were 65.6 nM and 54900 nM, respectively. For the same compound, the Ratio in the assay listed under Bos taurus is 837.
As for `CC(C)[C@H](NC(=O)OC(C)(C)C)C(=O)N1CCC[C@H]1C(=O)NC(Cc1ccccc1)C(=O)C(F)(F)F` (stereo partly drawn) (Boc-Val-Pro-[ξF]-CF3), the Ki came to 55.8 nM on Chymase and 113 nM on Chymotrypsinogen A. In addition, the Ratio in the assay listed under Bos taurus turned out to be 2.
